In ChEMBL document CHEMBL4257595, “Improving the Selectivity of PACE4 Inhibitors through Modifications of the P1 Residue” (J Med Chem, 2018):
The source made the active and inactive calls. No cut-off for these calls is given here. Square brackets hold non-standard residues; d marks the D form. Peptide text beside a SMILES is read from it. * marks the point of attachment. NH(4-amidinobenzyl) = N=C(N)c1ccc(CN*)cc1

Key:
[1] = target: T1, Proprotein convertase subtilisin/kexin type 6 (Homo sapiens, UniProt P29122); test: Inhibition of recombinant human PACE4 using pGlu-Arg-Thr-Lys-Arg-AMC peptide as substrate by spectrofluorometry
T1 sequence (P29122 whole entry): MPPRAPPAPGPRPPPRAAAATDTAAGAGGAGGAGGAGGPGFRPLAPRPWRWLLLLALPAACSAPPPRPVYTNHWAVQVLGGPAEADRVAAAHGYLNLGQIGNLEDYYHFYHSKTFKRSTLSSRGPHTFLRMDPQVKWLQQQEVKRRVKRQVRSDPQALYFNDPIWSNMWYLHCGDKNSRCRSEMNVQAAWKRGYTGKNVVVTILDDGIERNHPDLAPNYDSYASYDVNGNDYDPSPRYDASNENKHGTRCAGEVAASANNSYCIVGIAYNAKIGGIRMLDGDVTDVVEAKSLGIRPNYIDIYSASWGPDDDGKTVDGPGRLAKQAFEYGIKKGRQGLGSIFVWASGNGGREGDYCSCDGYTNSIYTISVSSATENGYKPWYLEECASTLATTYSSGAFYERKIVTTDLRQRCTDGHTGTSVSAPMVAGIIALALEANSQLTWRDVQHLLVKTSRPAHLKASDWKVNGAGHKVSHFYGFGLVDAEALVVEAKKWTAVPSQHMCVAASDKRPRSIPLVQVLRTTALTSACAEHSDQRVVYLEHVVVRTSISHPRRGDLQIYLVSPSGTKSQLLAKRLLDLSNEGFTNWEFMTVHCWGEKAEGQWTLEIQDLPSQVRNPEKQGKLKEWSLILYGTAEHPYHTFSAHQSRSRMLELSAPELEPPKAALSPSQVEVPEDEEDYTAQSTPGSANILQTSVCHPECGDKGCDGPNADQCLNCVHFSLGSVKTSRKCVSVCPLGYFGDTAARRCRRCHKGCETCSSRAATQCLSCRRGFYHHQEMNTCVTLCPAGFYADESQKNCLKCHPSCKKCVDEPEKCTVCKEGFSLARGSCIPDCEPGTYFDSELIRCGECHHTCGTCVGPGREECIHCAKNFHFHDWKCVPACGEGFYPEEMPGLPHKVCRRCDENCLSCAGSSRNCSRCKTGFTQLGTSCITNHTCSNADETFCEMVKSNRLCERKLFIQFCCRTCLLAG

Furin = Furin (Homo sapiens, UniProt P09958); test: Inhibition of recombinant human furin using pGlu-Arg-Thr-Lys-Arg-AMC peptide as substrate by spectrofluorometry
Sequence of Furin (P09958 whole entry): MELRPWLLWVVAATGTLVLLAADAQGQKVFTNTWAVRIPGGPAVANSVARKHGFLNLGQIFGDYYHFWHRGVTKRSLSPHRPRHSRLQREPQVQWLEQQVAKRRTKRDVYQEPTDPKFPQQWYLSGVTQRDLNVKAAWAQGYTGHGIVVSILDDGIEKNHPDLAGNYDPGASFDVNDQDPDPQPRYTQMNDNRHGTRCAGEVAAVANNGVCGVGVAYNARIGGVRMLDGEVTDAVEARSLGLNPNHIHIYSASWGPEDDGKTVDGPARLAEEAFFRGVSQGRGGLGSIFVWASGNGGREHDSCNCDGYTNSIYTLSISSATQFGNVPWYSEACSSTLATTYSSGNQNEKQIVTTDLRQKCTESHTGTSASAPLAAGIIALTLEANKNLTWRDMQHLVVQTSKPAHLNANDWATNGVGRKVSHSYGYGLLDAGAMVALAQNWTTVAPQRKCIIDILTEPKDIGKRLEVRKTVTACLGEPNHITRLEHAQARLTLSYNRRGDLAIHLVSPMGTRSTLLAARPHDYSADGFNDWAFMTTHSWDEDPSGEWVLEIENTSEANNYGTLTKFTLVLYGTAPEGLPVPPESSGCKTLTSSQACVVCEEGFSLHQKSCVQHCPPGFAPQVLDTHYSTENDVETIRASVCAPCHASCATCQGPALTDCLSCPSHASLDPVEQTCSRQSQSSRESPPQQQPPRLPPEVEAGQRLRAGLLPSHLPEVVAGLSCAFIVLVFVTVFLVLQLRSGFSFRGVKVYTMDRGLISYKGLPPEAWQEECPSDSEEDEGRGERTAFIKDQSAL
In short: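 Recombinant human furin at 0.54 nM (Km 5.040 µM) in 100 mM Hepes pH 7.5, 1 mM CaCl2, 1 mM β-mercaptoethanol and 1.8 mg/mL BSA. Substrate pGlu-RTKR-AMC at 100 µM per well. Fluorescence read at ex 370 / em 460 nm. Ki derived by Cheng-Prusoff.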

Homo sapiens = species: Homo sapiens; test: Selectivity ratio of Ki for recombinant human furin to Ki for recombinant human PACE4
In short: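 Ratio of Ki values. Furin Ki measured at 0.54 nM enzyme in Hepes pH 7.5; PACE4 Ki measured at 20.18 nM enzyme in Bis-Tris pH 6.5. Both used 100 µM pGlu-RTKR-AMC with fluorescence at ex 370 / em 460 nm, and Ki came from Cheng-Prusoff (Morrison's equation for one PACE4 value).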

DU-145 [2] = test: Antiproliferative activity against human DU145 cells after 72 hrs by MTT assay; assay type: functional, cell-based
In short: (§1)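 MTT proliferation read-out. DU145 cultured in RPMI-1640 with 5% FBS; LNCaP cultured in RPMI-1640 with 10% FBS. IC50 calculated from dose-response curves.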

LNCaP [3] = test: Antiproliferative activity against human LNCAP cells after 72 hrs by MTT assay; assay type: functional, cell-based; in short: as §1
[4] = Drug uptake in human DU145 cells at 1 uM after 48 hrs using FITC-labeled compounds by propidium iodide/ trypan blue-dual staining based flow cytometry; assay type: ADME, cell-based; settings: du-145, 1 h, in the assay text read “1 hr” for “48 hrs”
In short: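 DU145 cells plated at 200000 per 100 mm dish and grown 48 h at 37 °C. FITC-labelled analogue added at 1 µM for 1 h at 37 °C. Cells harvested with 0.05% trypsin and washed in PBS. PI added at 10 µg/mL final just before acquisition. A parallel set was quenched with 0.04% trypan blue. Flow cytometry on ≥10000 events with 488/638 nm lasers.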

[5] = Half life in human plasma; assay type: ADME, cell-free
DU-145 [6] = test: Antiproliferative activity against human DU145 cells at <150 uM after 72 hrs by MTT assay; assay type: functional, cell-based
In short: (§2)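 Doses tested up to 150 µM. MTT read-out on DU145 (RPMI-1640, 5% FBS) or LNCaP (RPMI-1640, 10% FBS).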

LNCaP [7] = test: Antiproliferative activity against human LNCAP cells at <150 uM after 72 hrs by MTT assay; assay type: functional, cell-based; in short: as §2
[8] = Homo sapiens, DU-145, 72 h, read-out: IC50
[9] = Homo sapiens, LNCaP, 72 h, read-out: IC50

Ki [1] [µM]	Ki (Furin) [µM]	Ratio Ki (Homo sapiens)	IC50 (DU-145 [2]; [8]) [µM]	IC50 (LNCaP [3]; [9]) [µM]	Compound	also measured
0.017	0.041	2	80	80	CC(=O)N[C@H](CC(C)C)C(=O)N[C@@H](CC(C)C)C(=O)N[C@@H](CC(C)C)C(=O)N[C@@H](CC(C)C)C(=O)N[C@@H](CCCNC(=N)N)C(=O)N[C@H](C(=O)N[C@@H](CCCCN)C(=O)NCCc1ccc(C(=N)N)cc1)C(C)C	–
–	–	–	–	–	CC(C)C[C@H](NC(=O)[C@H](CC(C)C)NC(=O)[C@H](CC(C)C)NC(=O)[C@@H](CC(C)C)NC(=O)CCN)C(=O)N[C@@H](CCCNC(=N)N)C(=O)N[C@H](C(=O)N[C@@H](CCCCN)C(=O)NCc1ccc(C(=N)N)nc1)C(C)C	Drug uptake [4]: Active
–	–	–	–	–	CC(C)C[C@H](NC(=O)[C@H](CC(C)C)NC(=O)[C@H](CC(C)C)NC(=O)[C@@H](CC(C)C)NC(=O)CCN)C(=O)N[C@@H](CCCNC(=N)N)C(=O)N[C@H](C(=O)N[C@@H](CCCCN)C(=O)NCc1ccc(C(=N)N)cc1)C(C)C	Drug uptake [4]: Active
0.013	0.038	3	40	210	CC(=O)N[C@H](CC(C)C)C(=O)N[C@@H](CC(C)C)C(=O)N[C@@H](CC(C)C)C(=O)N[C@@H](CC(C)C)C(=O)N[C@@H](CCCNC(=N)N)C(=O)N[C@H](C(=O)N[C@@H](CCCCN)C(=O)NC/C=C/CNC(=N)N)C(C)C	–
0.0026	0.0215	8	130	140	CC(=O)N[C@H](CC(C)C)C(=O)N[C@@H](CC(C)C)C(=O)N[C@@H](CC(C)C)C(=O)N[C@@H](CC(C)C)C(=O)N[C@@H](CCCNC(=N)N)C(=O)N[C@H](C(=O)N[C@@H](CCCCN)C(=O)NCc1ccc(C(=N)N)nc1)C(C)C	–
0.7	0.825	1	–	–	CC(=O)N[C@H](CC(C)C)C(=O)N[C@@H](CC(C)C)C(=O)N[C@@H](CC(C)C)C(=O)N[C@@H](CC(C)C)C(=O)N[C@@H](CCCNC(=N)N)C(=O)N[C@H](C(=O)N[C@@H](CCCCN)C(=O)NCc1ccc2c(N)n[nH]c2c1)C(C)C	IC50 (DU-145 [2]; du-145): Nd(Insoluble); IC50 (LNCaP [3]; lncap): Nd(Insoluble)
0.014	0.06	4	61	58	CC(=O)N[C@H](CC(C)C)C(=O)N[C@@H](CC(C)C)C(=O)N[C@@H](CC(C)C)C(=O)N[C@@H](CC(C)C)C(=O)N[C@@H](CCCNC(=N)N)C(=O)N[C@H](C(=O)N[C@@H](CCCCN)C(=O)NCc1ccc(C(=N)N)c(N)c1)C(C)C	–
–	–	32	–	–	CC(=O)N[C@H](CC(C)C)C(=O)N[C@@H](CC(C)C)C(=O)N[C@@H](CC(C)C)C(=O)N[C@@H](CC(C)C)C(=O)N[C@@H](CCCNC(=N)N)C(=O)N[C@H](C(=O)N[C@@H](CCCCN)C(=O)N[C@@H](CCCNC(=N)N)C(N)=O)C(C)C	–
–	–	–	25	45	Ac-LLLLRVKR-NH2	half-life [5]: 1.7 h
0.053	0.24	5	50	113	CC(=O)N[C@H](CC(C)C)C(=O)N[C@@H](CC(C)C)C(=O)N[C@@H](CC(C)C)C(=O)N[C@@H](CC(C)C)C(=O)N[C@@H](CCCNC(=N)N)C(=O)N[C@H](C(=O)N[C@@H](CCCCN)C(=O)NCc1ccc(C(=N)N)c(O)c1)C(C)C	–
0.24	0.6	2	69	230	CC(=O)N[C@H](CC(C)C)C(=O)N[C@@H](CC(C)C)C(=O)N[C@@H](CC(C)C)C(=O)N[C@@H](CC(C)C)C(=O)N[C@@H](CCCNC(=N)N)C(=O)N[C@H](C(=O)N[C@@H](CCCCN)C(=O)NCc1c(F)c(F)c(C(=N)N)c(F)c1F)C(C)C	–
0.5	0.614	1	–	–	CC(=O)N[C@H](CC(C)C)C(=O)N[C@@H](CC(C)C)C(=O)N[C@@H](CC(C)C)C(=O)N[C@@H](CC(C)C)C(=O)N[C@@H](CCCNC(=N)N)C(=O)N[C@H](C(=O)N[C@@H](CCCCN)C(=O)NCc1ccc2c(N)noc2c1)C(C)C	IC50 (DU-145 [2]; du-145): Nd(Insoluble); IC50 (LNCaP [3]; lncap): Nd(Insoluble)
0.19	0.25	–	–	–	CC(=O)N[C@H](CC(C)C)C(=O)N[C@@H](CC(C)C)C(=O)N[C@@H](CC(C)C)C(=O)N[C@@H](CC(C)C)C(=O)N[C@@H](CCCNC(=N)N)C(=O)N[C@H](C(=O)N[C@@H](CCCCN)C(=O)N[C@H](CO)CCCNC(=N)N)C(C)C	Activity (DU-145 [6]): inactive; Activity (LNCaP [7]): inactive
–	–	2	–	–	CC(=O)N[C@H](CC(C)C)C(=O)N[C@@H](CC(C)C)C(=O)N[C@@H](CC(C)C)C(=O)N[C@@H](CC(C)C)C(=O)N[C@@H](CCCNC(=N)N)C(=O)N[C@H](C(=O)N[C@@H](CCCCN)C(=O)NCc1ccc(C(=N)N)cc1)C(C)C (Ac-[dL]LLLRVK-{NH(4-amidinobenzyl)})	–
0.032	0.06	2	110	125	CC(=O)N[C@H](CC(C)C)C(=O)N[C@@H](CC(C)C)C(=O)N[C@@H](CC(C)C)C(=O)N[C@@H](CC(C)C)C(=O)N[C@@H](CCCNC(=N)N)C(=O)N[C@H](C(=O)N[C@@H](CCCCN)C(=O)NCC#CCNC(=N)N)C(C)C	–
